Bioassay records from PubChem BioAssay.
In the library only some 2.3% were active in any assay of this set; here they are far more common.
TRPC6 act: activators of mouse TRPC6 channel. Q61143. HEK293-TRPC6 membrane potential dye fluorescence; hits give high values. B-score at 10 µM. 310,000 compounds, 0.13% hits. AID 2550;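 active = B-score of the integrated fluorescence ratio above library mean plus 3 SD, and starting fluorescence ratio within library mean plus 5 SD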;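 also: higher score means more depolarization so channel activation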
Target sequence (Q61143 whole entry, looked up): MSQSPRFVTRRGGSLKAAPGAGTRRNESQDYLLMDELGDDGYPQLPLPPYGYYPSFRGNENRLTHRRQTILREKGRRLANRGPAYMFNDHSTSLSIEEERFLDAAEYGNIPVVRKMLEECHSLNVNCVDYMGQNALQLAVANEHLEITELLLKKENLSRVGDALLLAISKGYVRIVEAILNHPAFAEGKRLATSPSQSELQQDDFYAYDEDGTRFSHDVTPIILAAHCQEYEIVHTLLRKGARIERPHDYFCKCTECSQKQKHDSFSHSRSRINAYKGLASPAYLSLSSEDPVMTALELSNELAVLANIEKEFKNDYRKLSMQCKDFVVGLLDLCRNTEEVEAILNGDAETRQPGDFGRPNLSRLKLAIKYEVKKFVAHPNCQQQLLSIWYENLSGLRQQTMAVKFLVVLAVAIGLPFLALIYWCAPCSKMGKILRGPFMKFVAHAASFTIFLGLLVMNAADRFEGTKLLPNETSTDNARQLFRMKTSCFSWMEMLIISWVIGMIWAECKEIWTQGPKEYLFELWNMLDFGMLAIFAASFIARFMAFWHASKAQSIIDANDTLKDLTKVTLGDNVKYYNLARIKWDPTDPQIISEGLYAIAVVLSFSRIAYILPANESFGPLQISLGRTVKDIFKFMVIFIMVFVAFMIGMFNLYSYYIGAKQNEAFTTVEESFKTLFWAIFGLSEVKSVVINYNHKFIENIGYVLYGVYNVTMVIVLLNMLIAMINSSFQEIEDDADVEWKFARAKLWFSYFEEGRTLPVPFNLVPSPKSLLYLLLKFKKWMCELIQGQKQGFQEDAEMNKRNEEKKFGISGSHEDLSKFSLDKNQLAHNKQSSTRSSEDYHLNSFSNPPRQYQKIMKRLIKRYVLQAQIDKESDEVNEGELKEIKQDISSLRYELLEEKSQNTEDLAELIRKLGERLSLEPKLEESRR
TRPC4 agonist: activators of mouse TRPC4 channel; HEK293 TRPC4beta/mu-opioid, Fluo4 calcium fluorescence; hits give high values; 310,000 compounds, 0.49% hits; Q9QUQ5; B-score at 10 µM; AID 2237;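 active = B-score above 5 SD of library B-scores, and initial fluorescence ratio not above library mean plus 5 SD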;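 also: positive B-score marks a calcium rise read as TRPC4 activation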
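Assay system: HEK293 stable line with TRPC4beta plus mu-opioid receptor. Times: dye 45 min RT, read 110 s. Measured by: kinetic Fluo4 calcium fluorescence. Measure: B score of integrated ratio. Controls: assay buffer as low control, maximal DAMGO as high control.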
TRPC4 inh: blocks the mouse TRPC4 cation channel; AID 2247; B-score at 10 µM; Q9QUQ5; 300,000 compounds, 0.39% hits; HEK293 TRPC4beta/mu-opioid, DAMGO-evoked Fluo4 calcium flux; hits give low values;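 active = B-score over 3 SD under the library average, no early fluorescence shift, positive overall ratio signal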
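Assay system: Stable TRPC4beta/mu-opioid receptor HEK293 cells | Reagent: DAMGO in two steps, submaximal then maximal | Compound dosing: Single concentration per test compound | Signal: Fluo4 Ca2+ flux fluorescence | Evaluation: Per-well B score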
DNA FID counter: displaces DNA intercalator in HCV helicase counter-screen. 290,000 compounds, 0.17% hits. inhibition, % at 7.9 µM. DNA fluorescent intercalator displacement, fluorescence; in the data active = inhibition above about 37%;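 also: 0% = vehicle and 100% = reference compound; higher means more ethidium bromide displaced from hairpin DNA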
TRPC4 PAM: allosterically enhances the mouse TRPC4 cation channel. AID 2227. HEK293 TRPC4beta/mu-opioid, DAMGO EC20, Fluo-4 Ca2+ flux; hits give high values. 310,000 compounds, 0.42% hits. Q9QUQ5. B-score at 10 µM;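 active = B-score of calcium response area above 5 SD of library B-scores, with initial fluorescence ratio within 5 SD of library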;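 also: B-score of integrated fluorescence ratio over time as area under calcium response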
TRPC6 inh: blocks the mouse TRPC6 cation channel; Q61143; HEK293-TRPC6, membrane potential dye, ACh-evoked depolarization; hits give low values; B-score at 10 µM; 310,000 compounds, 1.1% hits; AID 2553;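 active = B-score under library mean minus 3 SD, initial fluorescence not abnormally high, positive integrated signal ratio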;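 also: B-score derived from integrated fluorescence ratio over the kinetic read; more negative B-score means stronger inhibition of depolarization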
TRPC4 spec 2: mouse TRPC4 off-target activity of TRPC6 inhibitors, second screen; shares compounds with TRPC6 inh; HEK293 TRPC4/MOR, membrane potential dye fluorescence; channel activated by saturating DAMGO dose; inhibition, % at 10 µM; 920 compounds, 42% hits; AID 2776;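 active = compounds whose fluorescence signal differed from control wells by over 3 SD, either direction, in both duplicate plates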
TRPC4 spec: selectivity of TRPC6 inhibitors: effect on mouse TRPC4; HEK293 TRPC4/mu-opioid, membrane potential fluorescence; 920 compounds, 61% hits; shares compounds with TRPC6 inh; AID 2777; activity change, negative = inhibition, % at 10 µM;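 active = rise or fall in signal beyond 3 SD of buffer-only wells in both replicate plates, either sign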;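 also: integrated kinetic ratio of fluorescence range over baseline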
HEK293 MPD ctr 2-1: second check of TRPC6 inhibitor effects in parental HEK293 cells | shares compounds with TRPC6 inh | parental HEK293 membrane potential dye fluorescence; maximal acetylcholine challenge after compound addition | signal change vs control, % at 10 µM | 920 compounds, 31% hits;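 active = membrane potential signal moving either way by over 3 SD of the maximum-effect control, in both duplicate plates, meaning non-specific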
HEK293 MPD ctr-1: parental HEK293 nonspecific activity of TRPC6 inhibitors; shares compounds with TRPC6 inh; parental HEK293 membrane potential dye fluorescence; membrane potential signal change, % at 10 µM; 920 compounds, 60% hits;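 active = membrane potential signal shifting up or down by more than 3 SD of buffer-only wells, on both duplicate plates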
HEK293 MPD ctr-2: checks TRPC6 modulator effects in parental HEK293 cells; membrane potential dye fluorescence; membrane potential signal change, % at 10 µM; 2,400 compounds, 51% hits; shares compounds with TRPC6 inh;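 active = membrane potential signal moves up or down beyond 5 SD from buffer-only wells, on both duplicate plates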
HEK293 MPD ctr 2-2: second counter-screen for TRPC6 modulators: effect in parental HEK293 cells; shares compounds with TRPC6 inh; membrane potential dye fluorescence; after compound, maximal acetylcholine stimulation; inhibition, % at 10 µM; 2,400 compounds, 14% hits; AID 488926;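 active = membrane potential signal drops by more than 5 SD from the mean control signal, in both duplicate plates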;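 also: plate controls were acetylcholine ECmax control wells for no effect and buffer only wells for full effect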
TRPC4/MOR mod: mouse TRPC4 off-target activity of TRPC6 modulators; shares compounds with TRPC6 inh; 2,400 compounds, 69% hits; HEK293 TRPC4/mu-opioid, membrane potential fluorescence; percent change from control (negative = decrease, positive = increase), % at 10 µM;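 active = membrane potential signal moved up or down beyond 5 SD of buffer control wells, in both duplicate plates, actives on both sides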;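 also: plate controls were assay buffer wells for no effect and DAMGO maximal-effect wells for full effect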
TRPC4 ctr inh 2: second check of whether TRPC6 modulators also affect mouse TRPC4; shares compounds with TRPC6 inh; HEK293 TRPC4/mu-opioid, membrane potential dye fluorescence; stimulated with maximal-effect DAMGO; inhibition, % at 10 µM; 2,400 compounds, 55% hits; AID 488928;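 active = drop in membrane potential signal beyond 5 SD of the control wells in both duplicate plates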;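 also: TRPC4 counter screen for TRPC6 hits run under conditions tuned for TRPC6 not TRPC4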
TRPC6 block conf: mouse TRPC6 inhibitor confirmation | shares compounds with TRPC6 inh | inhibition, % at 10 µM | 3,300 compounds, 43% hits | HEK293-TRPC6, membrane potential dye, ACh-evoked depolarization;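 active = fluorescence ratio falls more than 5 SD below the full-stimulation control mean, in both duplicate runs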;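 also: integrated fluorescence ratio of peak minus minimum over baseline after agonist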
TRPC6 act conf: confirmation of mouse TRPC6 activators; HEK293-TRPC6 membrane potential dye fluorescence, FDSS; activation, % at 10 µM; shares compounds with TRPC6 inh; AID 488961; 2,800 compounds, 11% hits;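 active = ratio signal rise beyond 5 SD above unstimulated control wells' mean, seen in both duplicate runs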;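 also: plate controls were buffer EC0 wells for no effect and acetylcholine ECmax response for full effect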
* marks the source's active call; other numbers are inactive results; i = inactive; nt = no result shown; ! = a repeat was not active.

SMILES	TRPC6 act	TRPC4 agonist	TRPC4 inh	DNA FID counter	TRPC4 PAM	TRPC6 inh	HEK293 MPD ctr-2	HEK293 MPD ctr 2-2	TRPC4/MOR mod	TRPC4 ctr inh 2	TRPC6 block conf	TRPC6 act conf	others
CCOC(=O)c1cnc2c(Cl)cc(Cl)cc2c1NCCCN1CCOCC1	i	i	i	-3	i	i	nt	nt	nt	nt	nt	nt
COc1ccccc1CNC(=O)C1CC2Cn3c(nc4ccccc43)C2N1C (configuration not stated)	13*	i	i	nt	i	i	i	i	i	i	i	i
Fc1cccc(Cc2noc(CN3CCCN(C4Cc5ccccc5C4)CC3)n2)c1	i	i	i	2	i	-5.1*	202%*	i	28%*	70%*	46%*	nt
COc1cc(/C=N/NC(=O)CNC(=O)c2ccccc2)ccc1OC(=O)c1cccs1	13*	i	i	-25	i	-7.6*	i	i	i	i	i	82%*
CCN(CC)CC#CCOC(=O)C(O)(c1ccccc1)C1CCCCC1 (configuration not stated)	i	i	i	6	i	-6.4*	121%*	97%*	26%*	i	81%*	nt
COCc1cc(C)nc(Sc2nc3c(c(=O)n(C)c(=O)n3C)n2C)c1C#N	i	i	i	-12	i	i	nt	nt	nt	nt	nt	nt
CC1CCC(NC(=O)c2ccc(COc3ccccc3)o2)CC1 (configuration not stated)	i	i	i	nt	i	i	nt	nt	nt	nt	nt	nt
COCCNC(=O)c1cc2c(=O)n3cccc(C)c3nc2n(Cc2ccncc2)c1=N	i	i	i	0	i	-11*	nt	nt	nt	nt	i	i	TRPC4 spec 2=78%*;TRPC4 spec=-11%*;HEK293 MPD ctr 2-1=-118%*;HEK293 MPD ctr-1=-230%*
C=CCc1ccccc1OCC(O)CN1CCN(c2ccc(OC)cc2)CC1 (configuration not stated)	i	i	i	10	i	-5.3*	i	i	i	54%*	60%*	i
C[N+](C)(C)C/C=C1/COCO1	i	i	i	-4	i	-6.7*	nt	nt	nt	nt	i	nt	TRPC4 spec 2=i;TRPC4 spec=0.5%*;HEK293 MPD ctr 2-1=i;HEK293 MPD ctr-1=0.3%*
CCN(CC)CCn1c(NC(=O)c2ccccc2O)nc2ccccc21	i	i	i	0	i	-12*	nt	nt	nt	nt	88%*	i	TRPC4 spec 2=20%*;TRPC4 spec=-26%*;HEK293 MPD ctr 2-1=3.5%*;HEK293 MPD ctr-1=-336%*
CCN1CCC[C@H]1CNC(=O)c1c(O)c(Cl)cc(Cl)c1OC	i	i	i	12	i	-7.4*!	nt	nt	nt	nt	i	i	TRPC4 spec 2=i;TRPC4 spec=i;HEK293 MPD ctr 2-1=i;HEK293 MPD ctr-1=i
Cc1cc(N2CCOCC2)c2c(N)c(Br)cc(C)c2n1	i	i	i	13	i	-5.1*	-301%*	i	-57%*	42%*	i	i
COc1ccc(Cn2c(=N)c(C(=O)NC3CCCCC3)cc3c(=O)n4ccccc4nc32)cc1	i	i	i	26	i	i	nt	nt	nt	nt	nt	nt
O=C(Nc1ccccc1Oc1cccnc1)C1CCCN(Cc2ccccc2O)C1 (configuration not stated)	i	i	i	7	i	i	nt	nt	nt	nt	nt	nt
COc1cc(-c2nnc3n2CCCCC3)cc(OC)c1OC	i	i	i	-5	i	i	nt	nt	nt	nt	nt	nt
CC(=O)OCC(=O)Nc1ccc([N+](=O)[O-])cc1Cl	i	i	i	2	i	i	nt	nt	nt	nt	nt	nt
COc1cccc(OCC(O)CN2CCN(CCN3C(=O)c4cccc5cccc(c45)C3=O)CC2)c1 (configuration not stated)	i	i	i	21	i	-5.8*	i	i	i	71%*	54%*	i
Clc1ncccc1OCc1ccccc1	i	i	i	nt	i	i	nt	nt	nt	nt	nt	nt
CCC(=O)NC(=S)NNC(=O)c1ccc(OC)cc1	i	i	i	3	i	i	nt	nt	nt	nt	nt	nt
O=C(C[n+]1cc(-c2ccccc2)n2c1CCC2)Nc1nc(-c2ccccc2)cs1	i	i	i	38*	i	i	nt	nt	nt	nt	nt	nt
Cc1cc(NCCN2CCOCC2)c2ccc3ccccc3c2n1	i	i	i	47*	i	-6.5*	-94%*	65%*	-26%*	70%*	57%*	i
O=C(CCS(=O)(=O)Cc1ccccc1)Nc1ncc([N+](=O)[O-])s1	i	i	i	10	i	i	nt	nt	nt	nt	nt	nt
CCc1ccc(S(=O)(=O)NC2CC(C)(C)NC(C)(C)C2)cc1	i	i	i	2	i	i	nt	nt	nt	nt	nt	nt
COC(=O)[C@]1(CC(C)C)N[C@H](c2ccc(-c3ccc(F)cc3)cc2)[C@@H]2C(=O)N(C)C(=O)[C@@H]21	i	i	i	nt	i	i	nt	nt	nt	nt	nt	nt
